High-throughput results deposited in PubChem BioAssay by several laboratories.
Diaph inh CS: diaphorase inhibitors and chemical oxidizers, primary screen, counter-screen for diaphorase-coupled primary assays, biochemical, uHTS, resorufin fluorescence | diaphorase resazurin-to-resorufin fluorescence, NADH, 16 min; bacterial (C. kluyveri) enzyme, not human | inhibition, % at 20 µM | 0.69% of 190,000 active | AID 1217, 2008;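 active = primary screen inhibition at 20 µM above a set limit, cut at about 50% in these data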
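Test system: diaphorase enzyme from Clostridium kluyveri; amount: diaphorase at 0.14 U/mL in enzyme working solution; detection: fluorescence of resorufin formed from resazurin, Ex 544/Em 590 nm; times: reaction incubation of 16 min at room temperature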
ROMK primary: ROMK potassium channel modulators, primary screen, cell-based, thallium flux, MLSMR library | 2% of 130,000 active | AID 1918, 2009 | B-score at 10 µM | Tet-inducible ROMK, thallium flux fluorescence; actives lie on both sides | ATP-sensitive inward rectifier potassium channel 1 (Homo sapiens), P48048;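 active = signal ratio slope over the read window, or its plate-corrected B-score, at least 3 SD from the plate mean, either direction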;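 also: B-score of the F/F0 ratio slope over 7 to 12 s after thallium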
PMI act: activators of human PMI, primary screen, biochemical, fluorescence intensity, near-Km mannose 6-phosphate; 0.005% of 190,000 active; activation factor at 20 µM; purified human PMI, coupled resazurin fluorescence, 20 min; stronger effect = higher value; 1 = vehicle control, 0 substrate-free wells;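 active = activation factor of 2 or more at 20 µM, relative to plate controls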
Target sequence (P34949 whole entry, looked up): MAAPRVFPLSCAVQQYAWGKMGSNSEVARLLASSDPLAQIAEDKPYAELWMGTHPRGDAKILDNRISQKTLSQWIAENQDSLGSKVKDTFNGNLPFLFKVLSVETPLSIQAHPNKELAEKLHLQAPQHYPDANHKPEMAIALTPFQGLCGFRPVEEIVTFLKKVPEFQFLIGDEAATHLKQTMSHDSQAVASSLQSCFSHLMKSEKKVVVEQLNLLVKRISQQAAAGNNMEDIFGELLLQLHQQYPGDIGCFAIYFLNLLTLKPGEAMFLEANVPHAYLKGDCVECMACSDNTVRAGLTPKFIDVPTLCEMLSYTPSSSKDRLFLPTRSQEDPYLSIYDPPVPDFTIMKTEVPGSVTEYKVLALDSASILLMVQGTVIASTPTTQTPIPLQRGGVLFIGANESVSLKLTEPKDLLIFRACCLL
PMI act hi M6P: human PMI activators, high substrate, primary screen, biochemical, fluorescence intensity, near-saturating mannose 6-phosphate. Mannose-6-phosphate isomerase (Homo sapiens), P34949. activation factor at 20 µM. coupled PMI enzyme assay, resazurin fluorescence, 20 min; stronger effect = higher value; 1 = untreated enzyme, 0 = substrate-free blank. 0.34% of 190,000 active;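 active = activation factor of 2 or more at 20 µM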
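test system = human PMI in coupled enzyme assay | medium = HEPES-buffered pH 7.4 with magnesium and detergent | also added = 1.0 mM mannose-6-phosphate substrate with 0.22 mM NADP+ | compound = 20 µM single dose | times = 20 min incubation at room temperature | measured by = resorufin fluorescence (Ex 544/Em 590 nm) from resazurin via diaphorase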
G6PDH counter: L. mesenteroides G6PDH inhibitors, counter-screen for G6PDH-coupled screening assays, biochemical, Leuconostoc mesenteroides enzyme | 0.12% of 200,000 active | inhibition, % at 5 µM | glucose-6-phosphate dehydrogenase [Leuconostoc mesenteroides] | Purified L. mesenteroides G6PDH, diaphorase/resazurin coupled fluorescence, 45 min; in the data active = inhibition above about 50%
Diaphorase act: compounds boosting diaphorase resazurin reduction – biochemical, uHTS, resorufin fluorescence, counter-screen for diaphorase-coupled primary assays, primary screen; 0.005% of 190,000 active; Diaphorase/resazurin coupled assay, 16 min; stronger effect = higher value; 1 = vehicle wells, 0 = NADH-free wells; activation factor at 20 µM;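 active = diaphorase activity raised at least twofold by the compound at 20 µM; inactive = activation factor below 2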
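Assay system: Purified diaphorase enzyme from Clostridium kluyveri | Amount: Enzyme 0.07 U/mL final | Dosing: Compound 20 µM once, DMSO 1% | Timing: 16 min reaction at room temperature | Detection: Fluorescence, excitation 544 nm and emission 590 nm | Evaluation: Higher resorufin formation from activation or reduction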
ROMK hit retest: ROMK channel modulator hit retest, confirmation, cell-based, thallium flux, duplicate, resupplied hits; shares compounds with ROMK primary; fluorescence ratio; stronger effect = lower value; normalized thallium flux (F/F0 slope) at 10 µM; 54% of 3,000 active;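 active = Flux at 10 µM at least 3 SD below or above vehicle control mean in one or both replicates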
A number is an active result; n = inactive; u = inconclusive; x = no result given. Hits are enriched below; roughly 2.2% of the tested compounds scored in any of these assays.

SMILES	Diaph inh CS	ROMK primary	PMI act	PMI act hi M6P	G6PDH counter	Diaphorase act	ROMK hit retest
CC(C(=O)Nc1sc2c(c1C#N)CCCCC2)N1C(=O)c2ccccc2C1=O (centres undefined)	n	x	n	n	n	n	x
COc1ccccc1C1SCCN1S(=O)(=O)c1cccc(C(F)(F)F)c1 (centres undefined)	n	-4.3	n	n	n	n	0.066
COc1ccc(C(=O)NC2CCCc3ccccc32)cc1S(=O)(=O)N1CCOCC1 (centres undefined)	n	n	n	n	n	n	x
COc1ccc(CC(=O)NNC2=Nc3cccc4cccc2c34)cc1OC	x	n	x	x	x	x	x
Cc1nc(SCC(=O)N(C)Cc2ccco2)c2c(C)c(C)sc2n1	n	x	n	n	n	n	n
CC1(CC(=O)Nc2ccccc2)NC(=S)N(c2ccccc2)N1 (centres undefined)	n	n	n	n	n	n	x
O=C(NCc1ccccc1)c1ccc(Br)cc1	n	-4.5	n	n	n	n	u
CN=C1c2c(-c3ccccc3)c3cc(OC)ccc3n2CCN1C	n	-3.7	n	n	n	n	0.067
Cc1ccc(C)c(N(C)C(=O)c2cc3c(=O)[nH]c4ccc(C)cc4c3s2)c1	x	n	x	x	x	x	x
COCCNC(=O)c1ccccc1NC(=O)CCSc1ccccc1	n	n	n	n	n	n	x
COc1ccc(C(=O)Nc2ncc3c(n2)CC(c2ccco2)CC3=O)cc1 (centres undefined)	n	-6.5	n	n	n	n	n
O=C(Nc1cccc(S(=O)(=O)N2CCCCC2)c1)c1ccc2c(=O)n3c(nc2c1)CCCCC3	n	x	n	n	n	n	0.064
COc1ccc(OCC(=O)NNc2c3ccccc3nc3ccccc23)cc1	n	x	n	n	n	n	u
Cc1ccc(-c2nc(CSCC(=O)N3CCCC3)c(C)o2)cc1	n	n	n	n	n	n	x
CC(=O)c1c(C)c2c(n1CCN(C)C)CCCC2	n	3.5	n	n	n	n	n
CC(=O)Nc1ccc(S(=O)(=O)N2CCN(Cc3nc4sc(C)c(C)c4c(=O)[nH]3)CC2)cc1	x	x	x	x	x	x	n
COc1ccccc1NC(C)=O	n	x	n	n	n	n	x
COCCn1c(N/N=C(C)/C=C/c2ccccc2)nc2c1c(=O)[nH]c(=O)n2C	n	n	n	n	n	n	x
O=C(O)c1cc(N2N=C(C(F)(F)F)/C(=C/C=C/c3ccco3)C2=O)ccc1Cl	56	-5.3	n	2.2	n	n	0.049
COc1ccc(-n2c(N)c(C(=O)NCC3CCCO3)c3nc4ccccc4nc32)c(OC)c1 (centres undefined)	n	x	n	n	n	n	x
Cc1[nH][nH]c(=O)c1C(c1c(C)[nH][nH]c1=O)c1cn(C)c2ccccc12	n	n	n	n	n	n	x
Cc1cc(C(=O)Nc2sc3c(c2C#N)CCC3)no1	n	n	n	n	n	n	x
c1ccc(-c2nc(NCCCn3ccnc3)c3ccccc3n2)cc1	n	-3.6	n	n	n	n	0.06
Cc1nc(C(F)(F)F)c(C(=O)N=CN(C)C)s1	n	n	n	n	n	n	x
CCOC(=O)c1n[nH]c2ccccc12	n	2.2	n	n	n	n	n
